How the values were obtained:
[1] = target: T1, Serotonin 3 (5-HT3) receptor (Rattus norvegicus, UniProt P35563+Q9JJ16); experiment: Concentration required to inhibit the binding of radioligand [3H]GR-65630 to serotonin 5-hydroxytryptamine-3 receptor (5-HT 3 receptor)in rat brain cortical membrane; assay type: tissue-based
T1 sequence (P35563 whole entry): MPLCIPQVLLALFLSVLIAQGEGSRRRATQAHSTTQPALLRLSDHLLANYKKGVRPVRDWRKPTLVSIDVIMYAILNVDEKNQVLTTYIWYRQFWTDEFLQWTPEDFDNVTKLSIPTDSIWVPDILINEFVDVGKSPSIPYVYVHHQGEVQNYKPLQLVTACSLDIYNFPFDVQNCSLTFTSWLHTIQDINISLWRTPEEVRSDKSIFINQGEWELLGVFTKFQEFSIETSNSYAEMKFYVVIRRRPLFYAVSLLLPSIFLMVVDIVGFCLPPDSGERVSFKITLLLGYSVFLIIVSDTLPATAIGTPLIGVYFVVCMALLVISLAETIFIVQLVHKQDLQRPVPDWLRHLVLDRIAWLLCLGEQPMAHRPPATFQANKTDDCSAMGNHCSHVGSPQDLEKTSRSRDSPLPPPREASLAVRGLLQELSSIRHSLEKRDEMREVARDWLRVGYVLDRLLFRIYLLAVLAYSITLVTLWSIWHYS
T1 sequence (Q9JJ16 whole entry): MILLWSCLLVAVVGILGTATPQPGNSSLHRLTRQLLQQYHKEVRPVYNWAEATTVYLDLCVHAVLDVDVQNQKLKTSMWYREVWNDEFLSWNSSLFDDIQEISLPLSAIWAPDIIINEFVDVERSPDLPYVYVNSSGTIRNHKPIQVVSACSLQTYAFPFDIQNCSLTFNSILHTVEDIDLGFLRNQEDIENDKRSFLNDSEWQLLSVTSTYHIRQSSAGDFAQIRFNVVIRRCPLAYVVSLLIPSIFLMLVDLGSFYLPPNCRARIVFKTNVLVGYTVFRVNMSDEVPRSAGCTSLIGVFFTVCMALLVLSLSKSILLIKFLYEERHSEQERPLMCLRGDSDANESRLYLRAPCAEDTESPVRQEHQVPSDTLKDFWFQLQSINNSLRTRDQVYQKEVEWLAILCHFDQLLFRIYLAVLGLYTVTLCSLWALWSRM

D(2) dopamine receptor [2] = target: T2, D(2) dopamine receptor (Rattus norvegicus, UniProt P61169); experiment: Inhibition of the binding of radioligand [3H]spiperone to dopamine receptor D2 in rat brain synaptic membrane; assay type: cell membranes
T2 sequence (P61169 whole entry): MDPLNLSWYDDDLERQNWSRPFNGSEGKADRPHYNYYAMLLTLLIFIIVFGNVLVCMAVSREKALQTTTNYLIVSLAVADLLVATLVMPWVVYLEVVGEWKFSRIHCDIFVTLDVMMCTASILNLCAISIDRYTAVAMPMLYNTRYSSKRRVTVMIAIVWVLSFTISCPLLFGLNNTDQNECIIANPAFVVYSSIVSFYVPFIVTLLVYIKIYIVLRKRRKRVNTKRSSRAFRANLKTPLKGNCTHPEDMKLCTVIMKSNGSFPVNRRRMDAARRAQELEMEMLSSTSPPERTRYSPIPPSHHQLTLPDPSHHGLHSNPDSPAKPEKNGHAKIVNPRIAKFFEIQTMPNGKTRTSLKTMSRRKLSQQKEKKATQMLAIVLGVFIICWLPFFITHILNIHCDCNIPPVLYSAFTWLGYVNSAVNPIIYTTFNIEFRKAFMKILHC

[3] = target: T3, 5-hydroxytryptamine receptor 4 (Cavia porcellus, UniProt O70528); experiment: Inhibition of [3H]GR-113808 binding to guinea pig striatum 5-hydroxytryptamine 4 receptor; assay type: tissue-based
T3 sequence (O70528 whole entry): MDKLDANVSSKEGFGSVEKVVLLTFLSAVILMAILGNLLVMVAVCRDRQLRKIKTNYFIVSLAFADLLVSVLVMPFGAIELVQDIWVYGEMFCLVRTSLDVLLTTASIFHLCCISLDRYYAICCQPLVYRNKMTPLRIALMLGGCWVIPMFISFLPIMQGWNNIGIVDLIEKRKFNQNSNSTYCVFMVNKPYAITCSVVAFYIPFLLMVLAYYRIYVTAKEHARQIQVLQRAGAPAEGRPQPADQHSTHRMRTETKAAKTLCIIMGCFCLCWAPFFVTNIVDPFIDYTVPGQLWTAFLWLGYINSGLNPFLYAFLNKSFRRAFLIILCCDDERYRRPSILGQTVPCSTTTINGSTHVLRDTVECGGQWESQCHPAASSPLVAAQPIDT

[4] = target: T1, Serotonin 3 (5-HT3) receptor; experiment: Inhibition of [3H]GR-65630 binding to rat cortical membrane serotonin 5-hydroxytryptamine 3 receptor
D(2) dopamine receptor [5] = target: T2, D(2) dopamine receptor; experiment: Affinity towards Dopamine receptor D2 in rat striatum using [3H]spiperone as radioligand; assay type: tissue-based
Canis familiaris [6] = experiment: Percent inhibition of apomorphine (0.3 mg/kg) induced emesis in dogs when 1 mg/kg of compound administered perorally; assay type: functional; details: Canis lupus familiaris, route oral
In short: (§1)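 Male beagle dogs weighing 10–16 kg, in groups of three to six, were pretreated orally with test compound. Apomorphine hydrochloride (0.3 mg/kg) was injected subcutaneously 2 h later to elicit emesis.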

D(2) dopamine receptor [7] = target: T2, D(2) dopamine receptor; experiment: Affinity of compound towards Dopamine receptor D2 in rat striatum using [3H]spiperone as radioligand; assay type: tissue-based
In short: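 Competition binding against [3H]spiperone in rat striatal (brain synaptic) membranes. IC50 is the concentration giving 50% inhibition of specific radioligand binding, in nM, derived by linear regression (Probit analysis). Reported as mean with 95% confidence limits.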

[8] = target: T1, Serotonin 3 (5-HT3) receptor; experiment: Concentration of compound required to inhibit the binding of radioligand [3H]GR-65630 to serotonin 5-hydroxytryptamine 3 receptor in rat cortical membrane; assay type: cell membranes
In short: (§2)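 Displacement of [³H]GR65630 from rat cerebral cortex membranes, following an earlier [³H]quipazine binding protocol. IC50, the concentration giving 50% inhibition of specific binding, in nM by probit (linear regression) analysis. Values given as mean with 95% confidence limits.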

[9] = target: T3, 5-hydroxytryptamine receptor 4; experiment: Concentration of compound required to inhibit the binding of radioligand [3H]GR-113808 to 5-hydroxytryptamine 4 receptor in guinea pig striatum; assay type: tissue-based
D(2) dopamine receptor [10] = target: T2, D(2) dopamine receptor; experiment: Concentration of compound required to inhibit the binding of radioligand [3H]-spiperone to Dopamine receptor D2 in rat striatum; assay type: tissue-based
In short: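 Competition binding against [³H]spiperone in rat striatum. IC50, the concentration inhibiting 50% of specific radioligand binding, in nM by probit (linear regression) analysis. Reported as mean with 95% confidence limits.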

[11] = target: T1, Serotonin 3 (5-HT3) receptor; experiment: Concentration of compound required to inhibit the binding of radioligand [3H]GR-65630 to 5-hydroxytryptamine 3 receptor in rat brain cortical membrane; assay type: cell membranes; in short: as §2
[12] = target: T3, 5-hydroxytryptamine receptor 4; experiment: Concentration of compound required to inhibit the binding of radioligand [3H]GR-113808 to serotonin 5-hydroxytryptamine 4 receptor in guinea-pig striatum; assay type: tissue-based
Canis familiaris [13] = experiment: Effective dose for inhibition of apomorphine (0.3 mg/kg) induced emesis in dogs when 1 mg/kg of compound administered perorally; assay type: functional, Canis lupus familiaris; details: route oral; in short: as §1
D(3) dopamine receptor [14] = target: T4, D(3) dopamine receptor (Rattus norvegicus, UniProt P19020); experiment: Concentration of compound required to inhibit the binding of radioligand [3H](R)-7-OH-DPAT to Dopamine receptor D3 in rat striatum; assay type: tissue-based
T4 sequence (P19020 whole entry): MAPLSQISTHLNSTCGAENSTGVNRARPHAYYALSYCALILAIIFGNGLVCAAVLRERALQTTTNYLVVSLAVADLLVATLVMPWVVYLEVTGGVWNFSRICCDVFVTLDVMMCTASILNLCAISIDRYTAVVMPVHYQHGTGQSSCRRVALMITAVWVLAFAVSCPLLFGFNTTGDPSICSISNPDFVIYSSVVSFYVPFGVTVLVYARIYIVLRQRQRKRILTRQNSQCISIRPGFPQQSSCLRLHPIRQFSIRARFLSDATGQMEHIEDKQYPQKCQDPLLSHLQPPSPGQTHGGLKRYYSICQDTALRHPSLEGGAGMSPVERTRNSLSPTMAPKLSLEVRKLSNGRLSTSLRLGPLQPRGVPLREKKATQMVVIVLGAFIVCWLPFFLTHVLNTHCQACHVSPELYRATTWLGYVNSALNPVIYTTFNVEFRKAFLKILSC

D(3) dopamine receptor [15] = target: T4, D(3) dopamine receptor; experiment: Concentration of compound required to inhibit the binding of radioligand [3H](R)-7-OH-DPAT to Dopamine receptor D3 in rat striatum.
[16] = target: T3, 5-hydroxytryptamine receptor 4; experiment: Concentration of compound required to inhibit the binding of radioligand [3H]GR-113808 to 5-hydroxytryptamine 4 receptor in guinea-pig striatum; assay type: tissue-based
[17] = Canis lupus familiaris, read-out: ED50

CCN1CCN(C)CC(NC(=O)c2cc(Cl)cc3c2OCC3)C1 (stereo not drawn)
IC50 [1]: 29.9 nM | IC50 (D(2) dopamine receptor [2]): > 1000 nM

COc1cc(N)c(Cl)cc1C(=O)NC1CCN(C)CC1
Ki [3]: 832 nM

COc1cc(N)c(Cl)cc1C(=O)N[C@@H]1CN2CCC1CC2
Ki [3]: 383 nM

COc1cc(N)c(Cl)cc1C(=O)NC1CCN2CCCC1C2 (stereo not drawn) [RENZAPRIDE]
Ki [4]: 5.3 nM | Ki [3]: 40.4 nM | Ki (D(2) dopamine receptor [5]): > 10 µM

CNc1nc(OC)c(C(=O)NC2CN(C)CCN(C)C2)cc1Cl
IC50 [1]: 1.3 nM | inhibition in vivo at 1 mg/kg (Canis familiaris [6]): 20% | IC50 (D(2) dopamine receptor [2]): 137 nM

CCN1CCN(CC)CC(NC(=O)c2cc(Cl)c(NC)nc2OC)C1
IC50 [1]: 0.65 nM | inhibition in vivo at 1 mg/kg (Canis familiaris [6]): 53% | IC50 (D(2) dopamine receptor [2]): 27.8 nM

CCN1CCN(C)C[C@@H](NC(=O)c2cc(Cl)c(OC)nc2NC)C1
IC50 [1]: > 100 nM | IC50 (D(2) dopamine receptor [2]): > 1000 nM

CCN1CCN(C)CC(NC(=O)c2cc(Cl)cn3ccnc23)C1 (stereo not drawn)
IC50 [1]: 148 nM | IC50 (D(2) dopamine receptor [2]): > 1000 nM

CCN1CCN(C)CC(NC(=O)c2[nH]nc3ccccc23)C1 (stereo not drawn)
IC50 [1]: 6.56 nM | IC50 (D(2) dopamine receptor [2]): > 1000 nM

COc1cc(N)c(Cl)cc1C(=O)NC[C@@H]1CCN2CCC[C@@H]12
Ki [3]: 21 nM | Ki (D(2) dopamine receptor [7]): > 10 µM

CCN1CCN(CC)CC(NC(=O)c2cc(Br)c(NC)nc2OC)C1
IC50 [1]: 0.59 nM | inhibition in vivo at 1 mg/kg (Canis familiaris [6]): 69% | IC50 (D(2) dopamine receptor [2]): 20.9 nM

CCOc1nc(NC)c(Br)cc1C(=O)NC1CN(C)CCN(CC)C1 (stereo not drawn)
IC50 [1]: 1.48 nM | IC50 (D(2) dopamine receptor [2]): 86.4 nM

COc1cc(N)c(Cl)cc1C(=O)NC1CN(C)CCN(Cc2ccccc2)C1 (stereo not drawn)
IC50 [8]: 2.07 nM | IC50 [9]: > 1000 nM | IC50 (D(2) dopamine receptor [10]): > 1000 nM

Cc1nccn1CC1CCc2c(c3ccccc3n2C)C1=O (stereo not drawn) [ONDANSETRON]
IC50 (D(2) dopamine receptor [2]): > 1000 nM

CCN1CCN(C)C[C@@H](NC(=O)c2cc(Cl)c(NC)nc2OC)C1
inhibition in vivo at 1 mg/kg (Canis familiaris [6]): 52%

CNc1nc(OC)c(C(=O)NC2CN(C)CCN(C3CC3)C2)cc1Br (stereo not drawn)
IC50 [1]: 0.76 nM | inhibition in vivo at 1 mg/kg (Canis familiaris [6]): 14% | IC50 (D(2) dopamine receptor [2]): 47.1 nM

O=c1[nH]c2ccccc2n1CCCN1CCC(n2c(=O)[nH]c3cc(Cl)ccc32)CC1 [DOMPERIDONE]
IC50 [9]: > 1000 nM

CCN1CCN(C)CC(NC(=O)c2cnc(NC)nc2OC)C1 (stereo not drawn)
IC50 [11]: 157 nM | IC50 (D(2) dopamine receptor [2]): > 1000 nM

CCN1CCN(C2CC2)CC(NC(=O)c2cc(Br)c(NC)nc2OC)C1 (stereo not drawn)
IC50 [1]: 0.69 nM | inhibition in vivo at 1 mg/kg (Canis familiaris [6]): 25% | IC50 (D(2) dopamine receptor [2]): 12.9 nM

COc1cc(N)c(Cl)cc1C(=O)NC1CC2CCC(C1)N2C (stereo in doubt; 2)
Ki [3]: > 1000 nM

CCN1CCN(C)CC(NC(=O)c2cc(Br)c(NC)nc2OC)C1 (stereo not drawn)
IC50 [1]: 0.97 nM

CCOc1cc(N)c(Cl)cc1C(=O)NCC1CN(Cc2ccc(F)cc2)CCO1 (stereo not drawn) [MOSAPRIDE]
Ki [4]: 1190 nM | Ki [3]: 69.9 nM | Ki (D(2) dopamine receptor [5]): > 10 µM

CCN1CCN(C)C[C@@H](NC(=O)c2cc(Br)c(NC)nc2OC)C1
IC50 [1]: 1.2 nM | IC50 [12]: > 10000 nM | ED50 (Canis familiaris [13]; [17]): 0.12 mg/kg | inhibition in vivo at 1 mg/kg (Canis familiaris [6]): 100% | IC50 (D(2) dopamine receptor [2]): 6.88 nM | IC50 (D(3) dopamine receptor [14]): 1.13 nM

CCN1CCN(C)C[C@@H](NC(=O)c2cc(Cl)c(NC)cc2OC)C1
IC50 [9]: > 1000 nM | ED50 (Canis familiaris [13]; [17]): 0.13 mg/kg | ED50 (Canis familiaris [13]; dose 1 mg/kg): 0.13 mg/kg | inhibition in vivo at 1 mg/kg (Canis familiaris [6]): 100% | IC50 (D(3) dopamine receptor [15]): 15.1 nM

COc1cc(N)c(Cl)cc1C(=O)NC1CC2CCC(C1)N2C (stereo in doubt)
Ki [3]: 48 nM

COc1cc(N)c(Cl)cc1C(=O)NC1CCN(Cc2ccccc2)CC1 [CLEBOPRIDE]
Ki [3]: 104 nM

CCNc1nc(OC)c(C(=O)NC2CN(C)CCN(CC)C2)cc1Cl (stereo not drawn)
inhibition in vivo at 1 mg/kg (Canis familiaris [6]): 42%

CCN1CCN(C)CC(NC(=O)c2cc(Cl)cc3c2OCC(=O)N3C)C1 (stereo not drawn)
IC50 [1]: 38.7 nM | IC50 (D(2) dopamine receptor [2]): > 1000 nM

CCOc1nc(NC)c(Cl)cc1C(=O)NC1CN(C)CCN(CC)C1 (stereo not drawn)
IC50 [1]: 0.55 nM | inhibition in vivo at 1 mg/kg (Canis familiaris [6]): 40% | IC50 (D(2) dopamine receptor [2]): 42.9 nM

CCN1CCN(C)C[C@@H](NC(=O)c2cc(Cl)c(N)c3c2OCC3)C1
IC50 [1]: 3.7 nM | IC50 (D(2) dopamine receptor [2]): 637 nM

COc1cc(N)c(Cl)cc1C(=O)NC1CC2CCC(C1)N2Cc1ccccc1 (stereo not drawn)
Ki [3]: 233 nM

COc1cc(N)c(Cl)cc1C(=O)NCCN(C)Cc1ccccc1
Ki [4]: > 1000 nM | Ki [3]: 867 nM | Ki (D(2) dopamine receptor [5]): 0.0243 µM

CCN1CCN(C)CC(NC(=O)c2cc(Br)c(N(C)C)nc2OC)C1 (stereo not drawn)
inhibition in vivo at 1 mg/kg (Canis familiaris [6]): 83%

CCN(CC)CCNC(=O)c1cc(Cl)c(N)cc1OC [METOCLOPRAMIDE]
IC50 [1]: 228 nM | IC50 [12]: 912 nM | Ki [4]: 210 nM | Ki [3]: 546 nM | ED50 (Canis familiaris [13]; [17]): 0.45 mg/kg | inhibition in vivo at 1 mg/kg (Canis familiaris [6]): 100% | IC50 (D(3) dopamine receptor [14]): 61.3 nM

CCN1CCN(C)C[C@H](NC(=O)c2cc(Br)c(NC)nc2OC)C1
IC50 [1]: 1.28 nM | IC50 [16]: > 1000 nM | inhibition in vivo at 1 mg/kg (Canis familiaris [6]): 47% | IC50 (D(2) dopamine receptor [2]): 122 nM | IC50 (D(3) dopamine receptor [14]): 14.3 nM
